Test results reported in ChEMBL document CHEMBL2021808, “Chemical synthesis and biological evaluation of triazole derivatives as inhibitors of InhA and antituberculosis agents” (Eur J Med Chem, 2012).
Converted amounts (≈) assume the structure as drawn. The source made the active and inactive calls. The rule behind the calls is not given here.

Key:
[1] = target: T1, Enoyl-[acyl-carrier-protein] reductase [NADH] (Mycobacterium tuberculosis) (UniProt P9WGR1); assay: Inhibition of Mycobacterium tuberculosis recombinant InhA expressed in Escherichia coli using trans-2-dodecenoyl-coenzyme-A as substrate at 50 uM
T1 sequence (whole entry): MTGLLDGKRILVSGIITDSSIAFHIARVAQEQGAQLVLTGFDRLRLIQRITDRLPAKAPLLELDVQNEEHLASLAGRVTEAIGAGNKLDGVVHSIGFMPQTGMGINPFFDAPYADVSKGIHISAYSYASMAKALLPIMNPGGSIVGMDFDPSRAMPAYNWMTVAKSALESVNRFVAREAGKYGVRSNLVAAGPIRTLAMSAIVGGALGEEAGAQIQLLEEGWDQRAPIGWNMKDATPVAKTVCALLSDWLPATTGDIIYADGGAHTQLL
In short: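 Recombinant InhA was expressed in E. coli and purified. Reactions with DD-CoA substrate, NADH and inhibitor were run in 30 mM PIPES, 150 mM NaCl, pH 6.8, and started by adding InhA (100 nM final). Percent inhibition was calculated from initial velocity against a no-inhibitor control. Run in triplicate.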

[2] = test system: Mycobacterium tuberculosis; assay: Antimycobacterial activity against Mycobacterium tuberculosis H37Rv by two-fold serial dilution method; format: functional
In short: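 A single colony was grown in complete Middlebrook 7H9 at 37 °C to exponential phase (about 10⁸ CFU/mL, OD600 0.8–1.0). Cultures were diluted to about 10⁷ CFU/mL and streaked onto plates with two-fold dilutions of compound. MIC is the minimal inhibitory concentration.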

Compound | inhibition [1] | MIC [2] [µg/mL]
CCCCCCCCCCc1cn(CCc2ccccc2)nn1 | 43% | 4 (≈ 12.8 µM)
CCCCCCCCCCCCn1nncc1CCc1ccccc1 | 9% | > 4
CCCCCCCCCCCCc1cn(CCc2ccccc2OC)nn1 | 61% | 2 (≈ 5.38 µM)
CCCCCCCCCCc1cn(CCc2ccccc2C)nn1 | 58% | 2 (≈ 6.11 µM)
CCCCCCc1cn(Cc2cccc(OC)c2)nn1 | inactive | > 4
CCCCCCc1cn(CCc2ccccc2)nn1 | 10% | 10 (≈ 38.9 µM)
CCCCCCCCCCc1cn(Cc2cc(OC)cc(OC)c2)nn1 | 24% | > 4
CCCCCCCCCCc1cn(CCc2ccccc2OC)nn1 | 48% | 2 (≈ 5.82 µM)
CCCCCCCCn1cc(Cc2ccccc2)nn1 | 73% | 25 (≈ 92.1 µM)
CCCCCCCCCCCCc1cn(CCc2ccccc2)nn1 | 67% | 4 (≈ 11.7 µM)
CCCCCCCCn1cc(-c2cccc(O)c2)nn1 | inactive | 
CCCCCCCCCCCCc1cn(CCc2ccc(OC)c(OC)c2)nn1 | inactive | 0.25 (≈ 0.623 µM)
CCCCCCCCCCCCc1cn(Cc2ccccc2)nn1 | 52% | > 4
CCCCCCCCCCCCn1cc(CCc2ccccc2)nn1 |  | 0.5 (≈ 1.46 µM)
CCCCCCCCCn1cc(Cc2ccccc2)nn1 | 75% | 25 (≈ 87.6 µM)
CCCCCCc1cn(Cc2cc(C)cc(C)c2)nn1 | 19% | 

Compound | inhibition [1] | MIC [2] [µg/mL]
CCCCCCc1cn(Cc2ccccc2)nn1 | 21% | 25 (≈ 103 µM)
CCCCCCCCc1cn(Cc2ccccc2)nn1 | 34% | > 4
CCCCCCCCCCCCc1cn(Cc2cccc(OC)c2)nn1 | 46% | 4 (≈ 11.2 µM)
CCCCCCCCCCCCn1cc(COc2ccc(Cl)cc2Cl)nn1 | < 5% | 4 (≈ 9.7 µM)
CCCCCCCCCCc1cn(CCc2ccc(OC)c(OC)c2)nn1 | 21% | 2 (≈ 5.35 µM)
CCCCCCCCCCCCn1cc(COc2ccccc2)nn1 | 54% | 2 (≈ 5.82 µM)
CCCCCCc1cn(Cc2cccc(Cl)c2)nn1 | inactive | 4 (≈ 14.4 µM)
CCCCCCCCCCc1cn(Cc2ccccc2)nn1 | 44% | > 4
CCCCCCCCCCc1cn(Cc2cccc(Cl)c2)nn1 | 42% | 4 (≈ 12 µM)
CCCCCCCCCCCCn1cc(COc2ccc(Cl)cc2OC)nn1 | 35% | > 4
CCCCCCCCc1cn(CCc2ccccc2C)nn1 | 37% | 2 (≈ 6.68 µM)
CCCCCCCCCCc1cn(Cc2cccc(OC)c2)nn1 | 20% | > 4
CCCCCCCCCCc1cnnn1CCc1ccccc1 | 33% | > 4
CCCCCCCCn1cc(-c2cccc(C)c2)nn1 | 33% | > 4
CCCCCCCCCCCCn1cc(Cc2ccccc2)nn1 | 58% | 25 (≈ 76.3 µM)
